GASC1 inh – inhibitors of human demethylase GASC-1 KDM4C; Q9H3R0; GST-KDM4C 2-372, H3K9me3 peptide, LANCE TR-FRET; inhibition, % at 12.5 µM; hit rate 0.15% among 96,000; AID 720574;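 active = mean replicate inhibition above about 25%, with at least 55% of replicates also reaching it, limit read from the data, passing the limit was not always enough; inconclusive = only one of those two conditions met; inactive = neither condition met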
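Material: N-terminal GST-fused human GASC-1 (KDM4C) fragment, residues 2-372. Input: 10 nM enzyme. Incubation: enzyme reaction 30 min, then detection 60 min, both room temperature. Doses: one test concentration per compound. Read-out basis: inhibition from TR-FRET ratio decrease. Detection: LANCE TR-FRET, excitation 340 nm, emissions 618 and 671 nm.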
T cruzi growth-1 – T. cruzi proliferation inhibition; AID 624255; inhibition, % at 8.34 µM; hit rate 5.9% among 77,000; T. cruzi beta-gal in NIH3T3, GalScreen luminescence, 90 h;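 active = mean inhibition above about 93%, with at least 55% of replicates each passing it, limit read from the data, passing the limit was not always enough; inconclusive = only one of those two conditions holds; inactive = neither condition holds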
IDH1 R132H inh – blocks human IDH1 R132H reductase activity | O75874 | diaphorase/resazurin fluorescence, 60 min | inhibition, % at 10 µM | hit rate 0.18% among 70,000 | AID 624101; in the data active = inhibition above about 34%; inconclusive = no clear call, values can overlap the other calls; inactive = below about 11%
Target sequence (O75874 whole entry R132H): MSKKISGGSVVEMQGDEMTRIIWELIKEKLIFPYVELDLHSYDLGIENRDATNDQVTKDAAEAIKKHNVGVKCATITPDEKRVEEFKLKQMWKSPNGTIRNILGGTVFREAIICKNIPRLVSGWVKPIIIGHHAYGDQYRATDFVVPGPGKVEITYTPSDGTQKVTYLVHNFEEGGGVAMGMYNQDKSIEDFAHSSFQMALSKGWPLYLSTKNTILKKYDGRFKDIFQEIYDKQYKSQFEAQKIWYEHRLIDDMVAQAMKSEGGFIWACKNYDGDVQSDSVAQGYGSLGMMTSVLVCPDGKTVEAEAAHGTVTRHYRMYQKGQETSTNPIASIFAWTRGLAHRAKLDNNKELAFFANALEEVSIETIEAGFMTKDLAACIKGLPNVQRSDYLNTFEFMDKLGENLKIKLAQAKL
Pf Dd2 growth – P. falciparum Dd2 growth inhibition; SYBR Green, 72 h; stronger effect = lower value; activity change, % at 10 µM; hit rate 2.3% among 94,000; AID 1159554; in the data active = activity change below about -80%; inconclusive = no clear call, values can overlap the other calls
T cruzi growth-2 – Trypanosoma cruzi proliferation inhibition; inhibition, % at 8.35 µM; T. cruzi beta-gal in NIH3T3, GalScreen luminescence, 90 h; AID 651739; shares compounds with T cruzi growth-1; hit rate 72% among 5,600;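 active = mean replicate inhibition above about 95% and at least 55% of replicates individually reaching it, limit read from the data; inconclusive = only one of the two criteria is met; inactive = neither criterion is met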
T cruzi growth-3 – blocks T. cruzi growth in NIH3T3 host cells. hit rate 21% among 5,600. AID 651740. inhibition, % at 2.09 µM. T. cruzi beta-gal in NIH3T3, GalScreen luminescence, 90 h. shares compounds with T cruzi growth-1;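 active = mean inhibition above about 95%, with at least 55% of replicates also reaching it, limit read from the data; inconclusive = meets just one of the two conditions; inactive = meets neither condition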
NIH3T3 tox – cytotoxicity in mouse NIH/3T3 fibroblasts. shares compounds with T cruzi growth-1. NIH/3T3 viability, CellTiter-Glo ATP luminescence, 90 h. cytotoxicity (signal decrease), % at 8.35 µM. hit rate 14% among 5,600. AID 651742;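 active = mean signal decrease across replicates above about 35% based on untreated-well scatter, with enough replicates individually passing, limit read from the data; inconclusive = no rule stated though some were filed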
3T3 cytotox 2 – cytotoxicity in mouse NIH/3T3 fibroblasts; hit rate 56% among 5,600; inhibition, % at 24.9 µM; NIH/3T3 viability, CellTiter-Glo ATP luminescence, 90 h; shares compounds with T cruzi growth-1; AID 651744;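 active = mean loss of cell viability signal at or above a set limit, and enough replicates individually reaching it; inconclusive = meets only the mean limit or only the replicate share; inactive = meets neither condition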
A number is an active result; i = inactive; ? = inconclusive; nt = not tested or not shown. Hits are enriched below; roughly 5.9% of the tested compounds scored in any of these assays.

SMILES	GASC1 inh	T cruzi growth-1	IDH1 R132H inh	Pf Dd2 growth	T cruzi growth-2	T cruzi growth-3	NIH3T3 tox	3T3 cytotox 2
CCC(=O)N1C[C@H](C)[C@@H](OC)CN(C)C(=O)c2ccc(NC(=O)C3CC3)cc2OC[C@@H]1C	i	nt	nt	i	nt	nt	nt	nt
O=C(C[C@@H]1CC[C@@H](NC(=O)Nc2ccccc2)[C@H](CO)O1)NCc1ccccn1	i	108	i	i	i	i	i	i
C[C@@H]1CN([C@H](C)CO)C(=O)c2cc(C#CCC3CCCC3)cnc2O[C@H]1CN(C)C(=O)CC1CC1	i	?	i	i	96	i	i	83
C[C@@H]1CCCCO[C@@H](CN(C)C(=O)Nc2ccccc2)[C@@H](C)CN([C@H](C)CO)C(=O)c2cc(NS(=O)(=O)c3ccc(Cl)cc3)ccc2O1	i	i	i	i	nt	nt	nt	nt
C[C@@H]1CCCCO[C@@H](CN(C)Cc2ccc3c(c2)OCO3)[C@H](C)CN([C@H](C)CO)C(=O)c2cc(NC(=O)Nc3ccc(C(F)(F)F)cc3)ccc2O1	i	119	nt	i	102	110	i	104
CO[C@H]1CN(C)C(=O)c2ccc(NS(=O)(=O)c3cccc(F)c3)cc2OC[C@@H](C)N(Cc2cc(F)ccc2F)C[C@@H]1C	i	nt	i	i	nt	nt	nt	nt
Cc1ccc(S(=O)(=O)N(C)C[C@@H]2OCCCC[C@H](C)Oc3ccc(NC(=O)NC4CCCCC4)cc3C(=O)N([C@@H](C)CO)C[C@@H]2C)cc1	i	101	i	-83	106	i	i	i
COc1ccc(C#Cc2ccc3c(c2)O[C@@H](CN(C)C(=O)NC2CCCCC2)[C@@H](C)CN([C@H](C)CO)S3(=O)=O)cc1	i	?	i	-81.4	95.0	113.5	i	i
CO[C@H]1CC[C@H]2CCN(C)C(=O)[C@H](C)N(C)C(=O)c3cc(C#N)ccc3OC[C@H]1O2	i	i	nt	nt	nt	nt	nt	nt
O=C(C[C@@H]1CC[C@@H](NS(=O)(=O)c2ccc(F)cc2)[C@H](CO)O1)N1CCc2ccccc2C1	i	104	i	i	i	i	i	i
CCCNC(=O)[C@H]1[C@H](CO)[C@H]2Cn3c(ccc(-c4cccc(F)c4)c3=O)[C@H]2N1C(C)=O	i	i	nt	i	nt	nt	nt	nt
Cc1ccccc1-c1ccc([C@H]2[C@H]3CN(S(=O)(=O)c4cn(C)cn4)CCCCN3[C@H]2CO)cc1	i	114	nt	i	i	i	i	?
C[C@H](CO)N1C[C@H](C)[C@H](CN(C)S(=O)(=O)c2ccccc2)OCCCC[C@H](C)Oc2ccc(NC(=O)Nc3ccc(F)cc3)cc2C1=O	i	109.2	i	i	105.7	i	i	?
CNC[C@@H]1OCCCC[C@@H](C)Oc2ccc(NC(=O)Nc3ccc(C(F)(F)F)cc3)cc2C(=O)N([C@@H](C)CO)C[C@@H]1C	i	i	i	i	nt	nt	nt	nt
C[C@H]1CN([C@@H](C)CO)C(=O)c2cc(-c3cccnc3)cnc2O[C@H]1CN(C)Cc1ccc(Oc2ccccc2)cc1	i	i	i	i	nt	nt	nt	nt
OC[C@H]1[C@H](c2ccc(-c3ccccc3)cc2)[C@@H]2CN(Cc3cncnc3)CCCCN12	i	106.6	nt	i	103.0	i	i	34.5
COc1ccc(NC(=O)N(C)C[C@H]2Oc3cc(-c4ccc(C)cc4)ccc3S(=O)(=O)N([C@H](C)CO)C[C@@H]2C)cc1	i	114.3	i	i	i	i	i	i
C[C@@H]1CCCCO[C@@H](CN(C)C(=O)Nc2cccc3ccccc23)[C@H](C)CN([C@H](C)CO)C(=O)c2cc(NC(=O)Cc3ccccc3)ccc2O1	i	98	i	-87	102	109	i	i
CNC[C@@H]1Oc2cc(C#Cc3ccccn3)ccc2S(=O)(=O)N([C@@H](C)CO)C[C@H]1C	i	105	i	i	107	i	i	i
COc1cccc(C(=O)Nc2ccc3c(c2)OC[C@H](C)N(CCc2ccccc2)C[C@H](C)[C@@H](OC)CN(C)C3=O)c1	i	116	i	i	103	i	i	i
CCOC(=O)C1(CCC#N)C(=O)C=C(c2ccc(OC)cc2)CC1c1ccc2ccccc2c1 (centres undefined)	nt	nt	i	nt	nt	nt	nt	nt
C[C@H](CO)N1C[C@H](C)[C@H](CN(C)C(=O)c2ccccc2)OCCCC[C@H](C)Oc2ccc(NS(=O)(=O)c3ccc(Cl)cc3)cc2C1=O	i	101.0	nt	i	i	i	i	i
O=C(C[C@H]1C=C[C@H](NC(=O)C2CCOCC2)[C@H](CO)O1)NCc1ccncc1	i	i	i	i	nt	nt	nt	nt
C[C@H]1CN([C@@H](C)CO)C(=O)c2ccccc2-c2ccccc2CO[C@H]1CN(C)Cc1ccc(O)cc1	i	i	i	i	nt	nt	nt	nt
COc1cccc(NC(=O)N(C)C[C@H]2Oc3ncc(C#Cc4ccccc4)cc3C(=O)N([C@@H](C)CO)C[C@@H]2C)c1	nt	123.1	nt	i	112.2	110.4	i	i
SMILES	GASC1 inh	T cruzi growth-1	IDH1 R132H inh	Pf Dd2 growth	T cruzi growth-2	T cruzi growth-3	NIH3T3 tox	3T3 cytotox 2
COCC(=O)N1CC2(C1)CN(Cc1cccc(Cl)c1)[C@@H](CO)c1[nH]c3cc(OC)ccc3c12	i	nt	nt	-92	nt	nt	nt	nt
C[C@@H]1CCCCO[C@@H](CN(C)C(=O)Nc2cccc3ccccc23)[C@H](C)CN([C@@H](C)CO)C(=O)c2cc(NS(=O)(=O)c3cccs3)ccc2O1	i	101	i	i	107	i	i	i
C[C@@H]1CN([C@@H](C)CO)S(=O)(=O)c2ccc(-c3ccc(C(=O)N(C)C)cc3)cc2O[C@@H]1CN(C)C	i	i	i	i	nt	nt	nt	nt
C[C@H]1CCCCO[C@H](CN(C)S(=O)(=O)c2cccs2)[C@@H](C)CN([C@@H](C)CO)C(=O)c2cc(NC(=O)Nc3ccc(C(F)(F)F)cc3)ccc2O1	i	99	nt	i	105	109	i	i
C[C@@H]1CCCCO[C@H](CN(C)S(=O)(=O)c2ccc(Cl)cc2)[C@@H](C)CN([C@@H](C)CO)C(=O)c2cc(NC(=O)NC3CCCCC3)ccc2O1	i	101	nt	nt	105	i	i	33
C[C@@H]1CN([C@@H](C)CO)C(=O)Cc2cc(NS(=O)(=O)c3ccc(Cl)cc3)ccc2O[C@H]1CN(C)Cc1ccc(Cl)c(Cl)c1	i	?	i	i	i	i	42	104
C[C@H]1CCCCO[C@H](CN(C)C(=O)Nc2ccc(F)cc2)[C@@H](C)CN([C@@H](C)CO)C(=O)c2cc(NC(=O)Cc3ccccc3)ccc2O1	i	105	nt	i	109	i	i	i
COC(=O)c1c(NC(=S)NCc2ccco2)sc2c1CCC(C)C2 (centres undefined)	nt	nt	i	nt	nt	nt	nt	nt
